Compounds with a hit are over-represented: about 1.8% of the library has one in this group of screens.
CHRM5 agonist = human M5 muscarinic receptor agonists, primary screen, CHO-K1 cells, Fluo-8 calcium fluorescence. Muscarinic acetylcholine receptor M5 (Homo sapiens), P08912. CHO-K1 hM5 cells; 0% DMSO wells, 100% maximal acetylcholine response. activation, % at 3 µM. hit rate 0.19% among 360,000. AID 624037, 2012;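 active = activation above the run's mean over test compounds plus 3 SD, cut at about 23% in these data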;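 note: signal is peak over basal fluorescence ratio across the kinetic read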
Target sequence (P08912 whole entry, looked up): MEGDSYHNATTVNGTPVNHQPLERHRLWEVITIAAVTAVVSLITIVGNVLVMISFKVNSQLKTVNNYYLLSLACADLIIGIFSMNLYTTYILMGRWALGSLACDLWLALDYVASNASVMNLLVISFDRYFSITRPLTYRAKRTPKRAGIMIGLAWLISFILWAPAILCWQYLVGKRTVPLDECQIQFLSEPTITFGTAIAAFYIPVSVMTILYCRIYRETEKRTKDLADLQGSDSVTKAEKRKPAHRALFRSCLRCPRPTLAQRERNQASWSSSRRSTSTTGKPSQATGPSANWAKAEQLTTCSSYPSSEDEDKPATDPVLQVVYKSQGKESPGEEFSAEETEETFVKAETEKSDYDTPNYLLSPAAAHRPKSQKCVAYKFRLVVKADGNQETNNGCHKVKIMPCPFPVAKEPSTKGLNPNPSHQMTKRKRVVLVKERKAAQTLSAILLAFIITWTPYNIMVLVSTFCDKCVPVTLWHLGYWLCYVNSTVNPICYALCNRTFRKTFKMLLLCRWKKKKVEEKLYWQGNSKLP
M5 PAM = human M5 muscarinic receptor positive allosteric modulators, primary screen, CHO-K1 cells, Fluo-8 calcium fluorescence; Muscarinic acetylcholine receptor M5 (Homo sapiens), P08912; CHO-K1 hM5, ACh EC20 PAM; 0% = ACh EC20, 100% = ACh EC100; activation, % at 3 µM; hit rate 0.3% among 360,000; AID 624038, 2012;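 active = activation above the run cutoff, the mean activation of all test compounds plus 3 SD, cut at about 18% in these data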
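Assay system: CHO-K1 hM5 cells / Incubation: Fluo-8 loading 80 min at 37 °C plus 30 min room temperature / Technique: Fluo-8 calcium dye fluorescence, kinetic read / Repeats: single replicate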
CHRM4 antagonist = human M4 muscarinic receptor antagonists, primary screen, CHO cells, Fluo-8 calcium fluorescence | Muscarinic acetylcholine receptor M4 (Homo sapiens), P08173 | CHO-hM4 cells, ACh EC80 | inhibition, % at 3 µM | hit rate 0.73% among 360,000 | AID 624125, 2012;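 active = inhibition above its plate's cutoff, the mean inhibition of sample wells plus 3 SD, cut at about 27% in these data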
CHRM4 agonist = human M4 muscarinic receptor agonists, primary screen, CHO-K1 cells, Fluo-8 calcium fluorescence | Muscarinic acetylcholine receptor M4 (Homo sapiens), P08173 | CHO-K1 hM4/Gqi5; vehicle 0%, full acetylcholine response 100% | activation, % at 3 µM | hit rate 0.14% among 360,000 | AID 624127, 2012;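 active = activation above the run mean over all test wells plus 3 SD, cut at about 32% in these data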;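 note: peak over basal fluorescence ratio per well then scaled between controls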
CHRM4 PAM = human M4 muscarinic receptor positive allosteric modulators, primary screen, CHO-K1 cells, Fluo-8 calcium fluorescence | hit rate 0.4% among 360,000 | CHO-K1 hM4/Gqi5, ACh EC20; 0% = ACh EC20, 100% = maximal ACh | activation, % at 3 µM | Muscarinic acetylcholine receptor M4 (Homo sapiens), P08173;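 active = activation above its plate's cutoff, the mean activation of sample wells plus 3 SD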
CHRM5 antagonist = human M5 muscarinic receptor antagonists, primary screen, CHO cells, Fluo-8 calcium fluorescence | hit rate 0.59% among 360,000 | CHO-hM5 cells, ACh EC80 | Muscarinic acetylcholine receptor M5 (Homo sapiens), P08912 | inhibition, % at 3 µM;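 active = inhibition above a per-plate cutoff, the mean of that plate's test compounds plus 3 SD, cut at about 27% in these data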
Hits are given with their value.

How did O=C(Cc1ccccc1)Nc1nnc(-c2cccc([N+](=O)[O-])c2)s1 do in these assays?
CHRM5 agonist: inactive; M5 PAM: inactive; CHRM4 antagonist: inactive; CHRM4 agonist: inactive; CHRM4 PAM: 35; CHRM5 antagonist: inactive

What do the screens show for `CCOC(=O)C1CCCN(C(=O)C2c3ccccc3Oc3ccccc32)C1` (stereo not given)?
CHRM5 agonist: 27; M5 PAM: inactive; CHRM4 antagonist: inactive; CHRM4 agonist: inactive; CHRM4 PAM: inactive; CHRM5 antagonist: inactive

What do the screens show for `COc1cc(C(=O)NCC(=O)OCc2ccc(F)cc2)cc(OC)c1OC`?
CHRM5 agonist: inactive; M5 PAM: inactive; CHRM4 antagonist: inactive; CHRM4 agonist: inactive; CHRM4 PAM: inactive; CHRM5 antagonist: inactive

What do the screens show for `O=C(COC(=O)C1CC2C=CC1C2)Nc1cccc(S(=O)(=O)N2CCCCCC2)c1` (stereo not given)?
CHRM5 agonist: inactive; M5 PAM: inactive; CHRM4 antagonist: inactive; CHRM4 agonist: inactive; CHRM4 PAM: inactive; CHRM5 antagonist: 31

How did Cc1cc(NC(=O)CN(C)S(=O)(=O)c2cnc[nH]2)ccc1Br do in these assays?
CHRM5 agonist: inactive; M5 PAM: inactive; CHRM4 antagonist: inactive; CHRM4 agonist: inactive; CHRM4 PAM: inactive; CHRM5 antagonist: inactive

Results for CCCCOCCCNC(=O)C[C@@H]1C[C@@]2(C(=O)OC)CC(C)(C)CC=C2N(Cc2cccc3ccccc23)C1=O ?
CHRM5 agonist: inactive; M5 PAM: inactive; CHRM4 antagonist: inactive; CHRM4 agonist: inactive; CHRM4 PAM: inactive; CHRM5 antagonist: inactive

What do the screens show for `CCCC(=O)Nc1ccc(C(=O)NNC(=S)NC(=O)c2cccs2)cc1`?
CHRM5 agonist: inactive; M5 PAM: inactive; CHRM4 antagonist: inactive; CHRM4 agonist: inactive; CHRM4 PAM: inactive; CHRM5 antagonist: inactive

Results for O=C(O)CN1C(=O)CSc2ccccc21 ?
CHRM5 agonist: inactive; M5 PAM: inactive; CHRM4 antagonist: inactive; CHRM4 agonist: inactive; CHRM4 PAM: inactive; CHRM5 antagonist: inactive

How did CC1Cc2ccccc2N1S(=O)(=O)c1cnc[nH]1 (stereo not given) do in these assays?
CHRM5 agonist: inactive; M5 PAM: 43; CHRM4 antagonist: inactive; CHRM4 agonist: inactive; CHRM4 PAM: inactive; CHRM5 antagonist: inactive

How did Oc1ccccc1CNc1ccc(Br)cn1 do in these assays?
CHRM5 agonist: inactive; M5 PAM: inactive; CHRM4 antagonist: 32.5; CHRM4 agonist: inactive; CHRM4 PAM: inactive; CHRM5 antagonist: inactive

How did COCCN(C(=O)COC(=O)c1cccnc1Cl)c1c(N)n(Cc2ccccc2)c(=O)[nH]c1=O do in these assays?
CHRM5 agonist: inactive; M5 PAM: inactive; CHRM4 antagonist: inactive; CHRM4 agonist: inactive; CHRM4 PAM: inactive; CHRM5 antagonist: inactive

How did Cc1[nH]c2ccccc2c1CC#N do in these assays?
CHRM5 agonist: inactive; M5 PAM: inactive; CHRM4 antagonist: inactive; CHRM4 agonist: inactive; CHRM4 PAM: inactive; CHRM5 antagonist: inactive

What do the screens show for `Nc1c(C(=O)NCc2ccc3c(c2)OCO3)nnn1Cc1ccc(Br)cc1`?
CHRM5 agonist: 30; M5 PAM: inactive; CHRM4 antagonist: inactive; CHRM4 agonist: inactive; CHRM4 PAM: inactive; CHRM5 antagonist: inactive

Results for CC12CCC(=O)N1C(C(=O)NNC(=O)c1ccccc1Cl)CS2 (stereo not given) ?
CHRM5 agonist: inactive; M5 PAM: inactive; CHRM4 antagonist: inactive; CHRM4 agonist: inactive; CHRM4 PAM: inactive; CHRM5 antagonist: inactive

Results for CN(C)S(=O)(=O)N1C(=O)c2ccccc2C1=O ?
CHRM5 agonist: inactive; M5 PAM: inactive; CHRM4 antagonist: inactive; CHRM4 agonist: inactive; CHRM4 PAM: inactive; CHRM5 antagonist: inactive

What do the screens show for `O=C(Nc1ccncc1)Nc1cccc(C(F)(F)F)c1`?
CHRM5 agonist: inactive; M5 PAM: inactive; CHRM4 antagonist: inactive; CHRM4 agonist: inactive; CHRM4 PAM: inactive; CHRM5 antagonist: inactive

What do the screens show for `O=C(COC(=O)c1ccco1)NCCNC(=O)COC(=O)c1ccco1`?
CHRM5 agonist: inactive; M5 PAM: inactive; CHRM4 antagonist: inactive; CHRM4 agonist: inactive; CHRM4 PAM: 18.9; CHRM5 antagonist: inactive

What do the screens show for `Cc1ccc(CNc2ccc(N3CCOCC3)cc2)cc1`?
CHRM5 agonist: inactive; M5 PAM: inactive; CHRM4 antagonist: inactive; CHRM4 agonist: inactive; CHRM4 PAM: 14; CHRM5 antagonist: inactive

Results for Cc1sc(NC(=S)NC(=O)c2ccco2)c(C(N)=O)c1C ?
CHRM5 agonist: inactive; M5 PAM: inactive; CHRM4 antagonist: inactive; CHRM4 agonist: inactive; CHRM4 PAM: inactive; CHRM5 antagonist: 31

How did COc1ccccc1N=C1NC(=O)/C(=C/c2ccc(N(C)C)cc2)S1 do in these assays?
CHRM5 agonist: 51; M5 PAM: inactive; CHRM4 antagonist: inactive; CHRM4 agonist: inactive; CHRM4 PAM: inactive; CHRM5 antagonist: 36

How did CC(=O)Nc1ccc(Nc2ncnc3c2cnn3-c2ccccc2)cc1 do in these assays?
CHRM5 agonist: inactive; M5 PAM: inactive; CHRM4 antagonist: 28; CHRM4 agonist: inactive; CHRM4 PAM: inactive; CHRM5 antagonist: inactive

How did C#CCOCCOCCOCCNc1nc(N2CCN(C(=O)CCCCCCCCCCNC(=O)[C@@H](CCC(=O)O)n3cc(CCCCCN)nn3)CC2)nc(N2CCN(C(=O)CCCCCCCCCCNC(=O)[C@H](CCCCN)n3cc(C[C@@H](C)CC)nn3)CC2)n1 do in these assays?
CHRM5 agonist: inactive; M5 PAM: inactive; CHRM4 antagonist: inactive; CHRM4 agonist: 32.9; CHRM4 PAM: inactive; CHRM5 antagonist: inactive

How did Cc1c(C(c2ccc(C(=O)O)cc2)c2c(C)n(C)n(-c3ccccc3)c2=O)c(=O)n(-c2ccccc2)n1C do in these assays?
CHRM5 agonist: inactive; M5 PAM: inactive; CHRM4 antagonist: inactive; CHRM4 agonist: inactive; CHRM4 PAM: inactive; CHRM5 antagonist: inactive

Results for CC(Oc1ccc2c3c(c(=O)oc2c1)CCC3)C(=O)NCc1cccnc1 (stereo not given) ?
CHRM5 agonist: inactive; M5 PAM: inactive; CHRM4 antagonist: inactive; CHRM4 agonist: inactive; CHRM4 PAM: 18.8; CHRM5 antagonist: inactive

Results for O=c1[nH][nH]c(-c2ccccc2)c1C=Nc1ccc(F)cc1F ?
CHRM5 agonist: inactive; M5 PAM: inactive; CHRM4 antagonist: inactive; CHRM4 agonist: inactive; CHRM4 PAM: 21.3; CHRM5 antagonist: inactive

What do the screens show for `CC1CC(NC(=O)/C=C/C(=O)O)CC(C)(C)C1` (stereo not given)?
CHRM5 agonist: inactive; M5 PAM: inactive; CHRM4 antagonist: inactive; CHRM4 agonist: inactive; CHRM4 PAM: inactive; CHRM5 antagonist: inactive

How did CCN(CC)c1ccc2nc3ccc(N)cc3[n+](-c3ccccc3)c2c1 do in these assays?
CHRM5 agonist: inactive; M5 PAM: inactive; CHRM4 antagonist: inactive; CHRM4 agonist: inactive; CHRM4 PAM: inactive; CHRM5 antagonist: inactive
